Results on 4 compounds are retold here after ChEMBL document CHEMBL1143553, “Muscarinic allosteric enhancers of ligand binding: pivotal pharmacophoric elements in hexamethonio-type agents” (J Med Chem, 2005).

What all share (format): tissue-based
Assay [1] addresses T1, Muscarinic acetylcholine receptor M2 (Sus scrofa) (UniProt P06199).
T1 sequence (whole entry): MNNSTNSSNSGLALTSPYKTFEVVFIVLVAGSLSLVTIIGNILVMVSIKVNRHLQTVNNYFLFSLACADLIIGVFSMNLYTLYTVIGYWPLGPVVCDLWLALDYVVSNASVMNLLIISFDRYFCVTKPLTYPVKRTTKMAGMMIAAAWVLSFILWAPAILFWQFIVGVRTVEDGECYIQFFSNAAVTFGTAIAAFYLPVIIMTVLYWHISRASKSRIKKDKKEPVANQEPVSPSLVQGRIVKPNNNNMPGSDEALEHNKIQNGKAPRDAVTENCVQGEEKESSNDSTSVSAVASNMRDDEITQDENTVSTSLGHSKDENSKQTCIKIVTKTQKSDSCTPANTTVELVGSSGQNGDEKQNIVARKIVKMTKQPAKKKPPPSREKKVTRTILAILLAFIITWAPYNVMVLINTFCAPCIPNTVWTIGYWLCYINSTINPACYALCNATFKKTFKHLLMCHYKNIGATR
As to the kind of experiment: Inhibition of [3H]NMS dissociation from muscarinic acetylcholine receptor M2 of pig heart ventricle homogenates; n=3. The method in brief:
(§1)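 Two-point kinetic dissociation assay in porcine heart homogenates (M2) at 37 °C, 3 mM MgHPO4/50 mM Tris-HCl, pH 7.3. Membranes were preincubated 30 min with 0.2 nM [3H]NMS. Dissociation was started by 1 µM atropine alone or plus test compound, and specific binding measured at t = 0 and 10. Apparent k-1 relative to control was plotted against log concentration and fitted by four-parameter logistic (slope unity) for EC50,diss.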

In assay [2] the target is T1, Muscarinic acetylcholine receptor M2 (Sus scrofa). The experiment in a line: Cooperativity against muscarinic acetylcholine receptor M2 of pig heart ventricle homogenates; n=. An outline of the steps: (§2)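 Pig heart ventricle homogenate (M2) equilibrium binding at 37 °C in 3 mM MgHPO4/50 mM Tris-HCl, pH 7.3. Increasing concentrations of test compound were incubated with membranes and 0.2 nM [3H]NMS. Incubation time for equilibrium in presence of allosteric agent was computed from dissociation kinetics. Nonspecific binding was defined with 1 µM atropine. Bound and free were separated by vacuum filtration, with scintillation counting.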

For assay [3] the target is unchanged. The experiment in a line: Affinity for muscarinic acetylcholine receptor M2 of pig heart ventricle homogenates; n=3. The method in brief:
as §2

Assay [4] shares this target. As to the kind of experiment: Inhibition of [3H]NMS dissociation from muscarinic acetylcholine receptor M2 of pig heart ventricle homogenates; n=6. The method in brief: as §1
For assay [5] the target is unchanged. As to the kind of experiment: Cooperativity for muscarinic acetylcholine receptor M2 of pig heart ventricle homogenates; n=4. An outline of the steps:
as §2

Assay [6] shares this target. The experiment in a line: Affinity for muscarinic acetylcholine receptor M2 of pig heart ventricle homogenates; n=4. An outline of the steps: as §2
Assay [7] shares this target. As to the kind of experiment: Inhibition of [3H]NMS dissociation from muscarinic acetylcholine receptor M2 of pig heart ventricle homogenates; n=11. An outline of the steps:
as §1

Assay [8] has the same target. As to the kind of experiment: Cooperativity for muscarinic acetylcholine receptor M2 of pig heart ventricle homogenates; n=8. The method in brief: as §2
For assay [9] the target is unchanged. The experiment in a line: Affinity for muscarinic acetylcholine receptor M2 of pig heart ventricle homogenates; n=8. The method in brief:
as §2

The target is the same in assay [10]. As to the kind of experiment: Inhibition of [3H]NMS dissociation from muscarinic acetylcholine receptor M2 of pig heart ventricle homogenates; n=5. The method in brief: as §1
Assay [11] has the same target. The experiment in a line: Cooperativity for muscarinic acetylcholine receptor M2 of pig heart ventricle homogenates; n=5. An outline of the steps:
as §2

Assay [12] shares this target. The experiment in a line: Affinity for muscarinic acetylcholine receptor M2 of pig heart ventricle homogenates; n=5. An outline of the steps:
as §2

`CC(C)(CN1C(=O)c2ccccc2C1=O)C[N+](C)(C)CCCCCC[N+](C)(C)CCCN1C(=O)c2cccc3cccc(c23)C1=O` yielded a pEC50 diss in assay [1] of 7.28. The compound also displayed a p alpha in assay [2] of -0.01. Moreover, in assay [3], the pKA was determined as 7.28.
In assay [4], `C[N+](C)(CCCCCC[N+](C)(C)CCCN1C(=O)c2cccc3cccc(c23)C1=O)CCCN1C(=O)c2ccccc2C1=O` showed a pEC50 diss of 6.94. Further, in [5], the p alpha was -0.2. This compound came in with a pKA in assay [6] of 7.24.
In [7], `CC(C)(CN1C(=O)c2cccc3cccc(c23)C1=O)C[N+](C)(C)CCCCCC[N+](C)(C)CCCN1C(=O)c2ccccc2C1=O` came in with a pEC50 diss of 8.36. The compound also showed a p alpha in assay [8] of 0.37. This compound also showed a pKA in assay [9] of 8.29.
On to `CC(C)(CN1C(=O)c2ccccc2C1=O)C[N+](C)(C)CCCCCC[N+](C)(C)CC(C)(C)CN1C(=O)c2cccc3cccc(c23)C1=O`, for which the pEC50 diss in [10] was found to be 7.73. In addition, in assay [11], the p alpha was determined as 0.56. The compound also registered a pKA in [12] of 7.41.
